Results on nine molecules are retold here after ChEMBL document CHEMBL2163314, “Potent aminocyclitol glucocerebrosidase inhibitors are subnanomolar pharmacological chaperones for treating gaucher disease” (J Med Chem, 2012).

The target of assay [1] is T1, Alpha-galactosidase A (Homo sapiens) (UniProt P06280).
T1 sequence (whole entry): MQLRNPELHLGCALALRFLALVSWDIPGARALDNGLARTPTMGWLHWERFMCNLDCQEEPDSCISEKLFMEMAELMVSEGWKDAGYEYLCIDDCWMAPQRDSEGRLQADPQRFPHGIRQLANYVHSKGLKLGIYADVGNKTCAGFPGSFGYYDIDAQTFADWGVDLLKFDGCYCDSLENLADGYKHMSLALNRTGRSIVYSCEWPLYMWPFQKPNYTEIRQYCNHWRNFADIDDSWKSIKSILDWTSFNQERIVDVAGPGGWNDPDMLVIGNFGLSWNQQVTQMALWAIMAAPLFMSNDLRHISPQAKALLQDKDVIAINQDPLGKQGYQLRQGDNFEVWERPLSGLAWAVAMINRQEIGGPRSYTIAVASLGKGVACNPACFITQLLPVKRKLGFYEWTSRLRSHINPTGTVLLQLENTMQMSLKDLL
Put plainly: Inhibition of lysosomal alpha-galactosidase in human fibroblast at 50 uM after 24 hrs. The essentials:
(§1)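 Wild-type human fibroblasts (DMEM, 10% FBS, passages 14–30) were plated overnight, then exposed to compound in fresh medium for 24 h at 37 °C, 5% CO2. Lysosomal enzyme activity was then assayed in intact monolayers after the medium was removed. Triplicate determinations.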

Assay [2] deals with Lysosomal alpha-glucosidase (Homo sapiens) (UniProt P10253). Put plainly: Inhibition of lysosomal alpha-glucosidase in human fibroblast at 50 uM after 24 hrs. The essentials:
as §1

In assay [3] the target is T2, Lysosomal acid glucosylceramidase (Homo sapiens, UniProt P04062).
T2 sequence (P04062 whole entry): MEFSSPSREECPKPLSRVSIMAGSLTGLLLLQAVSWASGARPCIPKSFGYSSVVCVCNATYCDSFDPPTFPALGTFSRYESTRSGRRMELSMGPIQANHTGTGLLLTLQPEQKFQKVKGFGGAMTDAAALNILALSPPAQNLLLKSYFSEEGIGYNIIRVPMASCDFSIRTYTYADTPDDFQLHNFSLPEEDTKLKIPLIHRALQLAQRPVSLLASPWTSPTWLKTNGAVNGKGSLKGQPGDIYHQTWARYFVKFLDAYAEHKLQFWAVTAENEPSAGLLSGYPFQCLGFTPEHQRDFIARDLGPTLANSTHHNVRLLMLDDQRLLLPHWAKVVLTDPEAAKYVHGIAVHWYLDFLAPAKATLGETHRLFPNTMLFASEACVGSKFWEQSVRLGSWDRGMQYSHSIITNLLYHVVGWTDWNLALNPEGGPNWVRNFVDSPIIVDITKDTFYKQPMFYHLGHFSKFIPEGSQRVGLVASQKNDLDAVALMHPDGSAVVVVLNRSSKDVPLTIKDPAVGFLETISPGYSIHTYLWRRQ
Put plainly: Competitive inhibition of recombinant Imiglucerase using 4-methylumbelliferyl-beta-D-glucopyranoside as substrate preincubated for 30 mins before substrate addition at pH 7.0 Lineweaver-Burk plot assay.

The target in assay [4] is T2, Lysosomal acid glucosylceramidase. The experiment in a line: Binding affinity to recombinant imiglucerase using 4-methylumbelliferyl-beta-D-glucopyranoside as substrate preincubated for 30 mins before substrate addition by Lineweaver-Burk plot assay.
Assay [5] has the same target. The experiment in a line: Binding affinity to recombinant imiglucerase using 4-methylumbelliferyl-beta-D-glucopyranoside as substrate preincubated for 30 mins before substrate addition by Dixon plot assay.
The target of assay [6] is T3, Non-lysosomal glucosylceramidase (Mus musculus) (UniProt Q69ZF3).
T3 sequence (whole entry): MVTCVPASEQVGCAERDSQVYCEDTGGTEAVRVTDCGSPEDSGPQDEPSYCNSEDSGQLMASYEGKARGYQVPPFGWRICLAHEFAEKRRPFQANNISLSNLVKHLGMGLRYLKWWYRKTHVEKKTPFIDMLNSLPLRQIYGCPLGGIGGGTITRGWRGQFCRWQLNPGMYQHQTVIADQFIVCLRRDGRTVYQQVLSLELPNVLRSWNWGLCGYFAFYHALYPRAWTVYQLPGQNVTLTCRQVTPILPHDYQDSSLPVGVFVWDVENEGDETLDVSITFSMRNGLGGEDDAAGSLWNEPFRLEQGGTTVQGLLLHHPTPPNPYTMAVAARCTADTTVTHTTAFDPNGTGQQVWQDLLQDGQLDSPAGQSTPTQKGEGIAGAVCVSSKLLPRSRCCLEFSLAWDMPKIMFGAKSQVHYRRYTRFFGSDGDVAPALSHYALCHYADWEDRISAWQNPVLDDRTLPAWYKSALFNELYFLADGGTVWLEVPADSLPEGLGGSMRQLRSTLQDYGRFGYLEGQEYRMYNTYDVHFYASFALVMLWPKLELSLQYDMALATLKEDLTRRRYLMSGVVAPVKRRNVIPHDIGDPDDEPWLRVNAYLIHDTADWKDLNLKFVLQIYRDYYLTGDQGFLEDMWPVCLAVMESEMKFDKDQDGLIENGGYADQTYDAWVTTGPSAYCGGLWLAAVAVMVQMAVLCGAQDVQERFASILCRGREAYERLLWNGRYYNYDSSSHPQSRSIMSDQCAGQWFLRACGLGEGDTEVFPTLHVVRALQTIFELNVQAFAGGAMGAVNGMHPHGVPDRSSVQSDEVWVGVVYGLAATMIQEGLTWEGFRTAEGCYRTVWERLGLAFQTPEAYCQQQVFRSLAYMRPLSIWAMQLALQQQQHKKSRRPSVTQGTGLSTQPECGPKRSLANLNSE
Put plainly: Inhibition of GBA2 activity in mouse tissue homogenate at 50 uM. The essentials:
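Mouse tissue homogenates were used to separate nonlysosomal GBA2 from lysosomal GCase β-glucosidase activity. Compounds were screened at 50 and 5 μM with 3 mM substrate. Two independent experiments, each run in duplicate.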

For assay [7], the system named is Prunus dulcis. The experiment in a line: Inhibition of almond beta-glucosidase at 100 uM.

Structures are written as SMILES. pIC50, pKi: −log10 of the molar value. Calls of active or inactive are those of the source. The rule behind the calls is not given here.

As to `CCCCCCCCCN[C@@H]1[C@H](O)[C@@H](O)[C@H](O)[C@@H](O)[C@@H]1O`, the inhibition entry in assay [1], in assay [2] and in assay [7] was “inactive” in each case. Also, the pIC50 – broadly, the negative decadic logarithm of the IC50, by convention in mol/L – in assay [3] was 4.60. The pKi in assay [4] and in assay [5] was 4.75 throughout. Further, the inhibition (commonly the change of the read-out against control, counted positive when it falls) in assay [6] came to 92%.
For `CCCCCCCCCN[C@H]1[C@H](O)[C@@H](O)[C@H](O)[C@@H](O)[C@@H]1OCCCCCCCCC.Cl`, the negative logarithm of the IC50 (pIC50) in assay [3] is 6.77. For the same molecule, the pKi in assay [4] and in assay [5] was 6.55 throughout. In assay [6], the inhibition entry was “Active”. Besides, the inhibition entry in assay [7] was “inactive”.
Turning to `CCCCCCCCCN[C@H]1[C@H](O)[C@@H](O)[C@H](O)[C@@H](O)[C@H]1OC.Cl`, the inhibition result in assay [1], in assay [2] and in assay [7] was “inactive” in each case. The pIC50 in assay [3] was 7.72. Further, the pKi in assay [4] and in assay [5] was 7.28 in each case. For the same molecule, in assay [6], the inhibition result is “Active”.
Regarding `CCCCCCCCCN[C@@H]1[C@H](O)[C@H](O)[C@@H](O)[C@H](O)[C@H]1O.Cl`, the inhibition result in assay [1], in assay [2] and in assay [7] was “inactive” throughout. For the same molecule, the pIC50 in assay [3] is 7.60. Further, the pKi in assay [4] and in assay [5] was 7.49 throughout. Moreover, the inhibition result in assay [6] is “Active”.
For `CCCCCCCCCO[C@H]1[C@@H](N)[C@H](O)[C@@H](O)[C@H](O)[C@H]1O.Cl`, the inhibition result in assay [1], in assay [2] and in assay [7] was “inactive” each time. Also, in assay [3], the pIC50 was 6.92. The pKi in assay [4] and in assay [5] was 6.89 each time. Further, the inhibition entry in assay [6] is “Active”.
On to `CCCCCCCCCN[C@H]1[C@H](O)[C@@H](O)[C@H](O)[C@@H](O)[C@@H]1O`, for which the inhibition entry in assay [1], in assay [2] and in assay [7] was “inactive” each time. For the same molecule, the pIC50 in assay [3] was 6.11. Also, the pKi in assay [4] and in assay [5] was 5.72 each time. The inhibition result in assay [6] was “Active”.
`CCCCCCCCCN[C@H]1[C@H](O)[C@@H](O)[C@H](O)[C@@H](O)[C@@H]1OC.Cl`: the inhibition result in assay [1], in assay [2] and in assay [7] was “inactive” each time. The pIC50 in assay [3] was 6.17. The pKi in assay [4] and in assay [5] was 5.80 each time. Further, the inhibition entry in assay [6] is “Active”.
For the molecule `CCCCCCCCCN(CCCCCCCCC)[C@@H]1[C@H](O)[C@H](O)[C@@H](O)[C@H](O)[C@H]1O.Cl`, the pIC50 in assay [3] is 6.28. In addition, the pKi in assay [4] and in assay [5] was 6.09 each time. Besides, the inhibition result in assay [6] was “Active”. Further, the inhibition result in assay [7] was “inactive”.
As for `CCCCCCCCCN[C@H]1[C@H](O)[C@@H](O)[C@H](O)[C@@H](O)[C@H]1OCCCCCCCCC.Cl`, in assay [3], the pIC50 is 8.30. Moreover, the pKi in assay [4] and in assay [5] was 9.00 in each case. For the same molecule, in assay [6], the inhibition entry is “Active”. The inhibition entry in assay [7] is “inactive”.
